Measured values as given in article PMC9868102 (Cell chemical biology, 2023).
“Also recorded” adds a separate entry of the source.

Tests used:
human TG2 = molecular target: T1, human TG2 (Homo sapiens, UniProt P21980); test: TG2 steady-state kinetics of substrates, wild-type TG2 ± α2M and vs pH; type: biochemical; details: kcat of AC-PQLPF-NH2
T1 sequence (P21980 1-687): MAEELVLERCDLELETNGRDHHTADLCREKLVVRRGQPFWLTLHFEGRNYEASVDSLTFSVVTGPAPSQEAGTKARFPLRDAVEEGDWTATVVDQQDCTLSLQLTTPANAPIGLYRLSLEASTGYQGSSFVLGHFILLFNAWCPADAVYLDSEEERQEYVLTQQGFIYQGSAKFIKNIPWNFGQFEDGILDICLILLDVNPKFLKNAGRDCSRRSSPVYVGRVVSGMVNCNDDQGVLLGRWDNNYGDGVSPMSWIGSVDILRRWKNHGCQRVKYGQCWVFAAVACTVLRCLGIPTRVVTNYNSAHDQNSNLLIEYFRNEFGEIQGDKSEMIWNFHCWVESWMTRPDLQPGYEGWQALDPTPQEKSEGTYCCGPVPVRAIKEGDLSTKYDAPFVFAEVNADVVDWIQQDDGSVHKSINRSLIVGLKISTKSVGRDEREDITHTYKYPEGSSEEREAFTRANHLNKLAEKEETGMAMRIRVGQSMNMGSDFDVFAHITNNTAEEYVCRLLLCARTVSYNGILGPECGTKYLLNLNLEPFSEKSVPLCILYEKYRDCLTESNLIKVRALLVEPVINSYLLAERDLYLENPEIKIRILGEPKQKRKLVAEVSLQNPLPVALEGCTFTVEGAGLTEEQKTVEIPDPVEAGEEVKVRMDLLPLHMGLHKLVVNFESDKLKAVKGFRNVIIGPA
Summary of the method: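 His6-tagged human TG2 from E. coli BL21(DE3) was purified by Ni-NTA and anion exchange, reduced, and desalted into PBS. It was assayed at 1 μM final, ± recombinant human α2M (Expi293F-expressed), with GDH/α-ketoglutarate/NADH coupling in 200 mM MOPS pH 7.2 with 5 mM CaCl2. Substrate was Ac-PQLPF-NH2 unless otherwise specified. Absorbance at 340 nm was followed for 60 min at 25 °C. Steady-state rates came from linear progress-curve slopes; triplicate.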

[1] = molecular target: T2, TG2 derivative lacking the C-terminal β-barrel domain (Homo sapiens, UniProt P21980); test: Kinetics of truncated TG2 lacking the C-terminal β-barrel domain; type: biochemical; details: TG2 derivatives lacking the C-terminal β-barrel domain
T2 sequence (P21980 1-586): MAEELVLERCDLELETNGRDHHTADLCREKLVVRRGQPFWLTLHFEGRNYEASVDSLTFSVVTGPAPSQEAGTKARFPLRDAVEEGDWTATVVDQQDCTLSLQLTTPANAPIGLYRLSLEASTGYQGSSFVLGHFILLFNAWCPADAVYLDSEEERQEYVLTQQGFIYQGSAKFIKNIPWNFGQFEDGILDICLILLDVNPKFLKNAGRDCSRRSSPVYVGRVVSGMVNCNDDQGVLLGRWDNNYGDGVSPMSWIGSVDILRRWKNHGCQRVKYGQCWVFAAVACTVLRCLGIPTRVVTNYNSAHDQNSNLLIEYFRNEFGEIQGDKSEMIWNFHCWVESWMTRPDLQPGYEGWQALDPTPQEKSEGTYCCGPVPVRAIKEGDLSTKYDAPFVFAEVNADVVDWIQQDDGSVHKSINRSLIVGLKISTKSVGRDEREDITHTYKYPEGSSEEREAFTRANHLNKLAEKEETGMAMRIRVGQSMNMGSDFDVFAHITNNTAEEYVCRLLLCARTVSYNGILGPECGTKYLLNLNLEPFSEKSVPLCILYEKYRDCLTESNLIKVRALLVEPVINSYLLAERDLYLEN
Summary of the method: (§1)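 Truncated human TG2 constructs with N-terminal His tags (residues 1-586 lacking β2; residues 1-460 lacking β1 and β2) were expressed in Rosetta2 E. coli and purified by Ni, anion exchange and SEC. The assay was GDH-coupled: 200 mM MOPS pH 7.2, 5 mM CaCl2, 10 mM α-ketoglutarate, 18 U/mL GDH, 0.5 mM NADH and Ac-PQLPF-NH2. Reduced enzyme was at 1 μM final, ± Expi293F-expressed human α2M. NADH loss was read at 340 nm for 60 min at 25 °C. Rates came from linear slopes; triplicate.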

[2] = molecular target: T3, TG2 derivative harboring the N-terminal and catalytic domains but lacking both β-barrel domains (Homo sapiens, UniProt P21980); test: Kinetics of truncated TG2 lacking both β-barrel domains; type: biochemical; details: TG2 derivative lacking both β-barrel domains
T3 sequence (P21980 1-460): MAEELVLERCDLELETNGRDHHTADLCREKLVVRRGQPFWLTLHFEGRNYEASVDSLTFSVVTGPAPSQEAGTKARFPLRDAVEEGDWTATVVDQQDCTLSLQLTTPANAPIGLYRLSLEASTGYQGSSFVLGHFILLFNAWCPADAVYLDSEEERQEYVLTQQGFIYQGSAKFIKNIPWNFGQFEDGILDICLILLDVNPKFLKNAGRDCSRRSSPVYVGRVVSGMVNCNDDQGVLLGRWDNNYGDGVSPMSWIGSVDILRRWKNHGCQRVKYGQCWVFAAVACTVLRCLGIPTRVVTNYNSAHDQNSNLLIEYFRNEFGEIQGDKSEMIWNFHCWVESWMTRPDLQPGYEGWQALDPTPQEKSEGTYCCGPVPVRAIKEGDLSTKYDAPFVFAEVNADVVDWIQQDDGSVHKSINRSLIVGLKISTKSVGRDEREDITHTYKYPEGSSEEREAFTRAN
Summary of the method: as §1

NRK cells = test: Uptake of fluorescent TG2 probes by NRK cells; type: cell-based, rat; details: HB230 1 μM
Summary of the method: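 NRK cells were grown in DMEM. Media were replaced, and 1 μM probe was co-incubated for 90 min with α2M at varied levels (some Alexa 555 NHS-labelled), plus TRX as specified. Cells were washed in HBSS, fixed in 2% PFA, DAPI-stained and imaged by confocal microscopy. Puncta were counted with a circularity cutoff of 0.3 and a minimum size threshold, then normalized to cell number by DAPI.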

wild-type MEFs = test: Internalization of HB230 and α2M by wild-type MEFs; type: cell-based, mouse; details: α2M 100 μg/mL, HB230 10 μM, exogenous TRX and betamethasone
LRP-1 knock-out MEFs = test: Internalization of HB230 and α2M by LRP-1 knock-out MEFs; type: cell-based, mouse; details: α2M 100 μg/mL, HB230 10 μM, exogenous TRX and betamethasone
[3] = tested on: 9022 cells (HLA-DQ2 homozygous B-cell line); test: Cell surface presentation by HLA-DQ2 expressing 9022 B cells; type: cell-based, human; details: 100 nM TG2; 150 cells from 2-4 frames of 3-6 replicates
Summary of the method: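 EBV-immortalised HLA-DQ2-homozygous B cells in RPMI with 10% FBS and 1% PenStrep, pelleted, resuspended and left 20 min at 37 °C to adhere on poly-L-lysine-coated glass. Cy5-33mer, α2M and 100 nM recombinant human TG2 (E. coli, His6) added for 2.5 h. Anti-HLA-DQ2 (1:50) then Alexa 488 secondary, each 20 min on ice, fixed, DAPI, confocal. Cells with surface HLA-DQ2/Cy5 overlay scored; 2-4 frames of 3-6 replicates.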

transglutaminase-2 (TG2) = test: Bio-layer interferometry of α2M-TG2 interaction; type: binding; details: preliminary efforts

inhibition of truncated TG2 by α2M [1]: Inhibition was abolished
inhibition of truncated TG2 by α2M [2]: Inhibition was abolished
detection of α2M-TG2 interaction (transglutaminase-2 (TG2)): unsuccessful
Substance: α2M: ~800 kDa homotetrameric pan-protease inhibitor
inhibition of TG2 by α2M, mechanism (human TG2): non-competitive inhibition mechanism of TG2 by α2M
α2M concentration up to which HB230 uptake increases (saturation) (NRK cells; 90 min): ~ 100 μg/mL
effect of α2M on HB230 uptake (NRK cells; α2M supplementation): strong dose-dependent increase in uptake of HB230; also recorded: predominantly appeared to affect the size and number of the larger puncta
internalization by wild-type MEFs (wild-type MEFs): readily internalize
internalization by LRP-1 knock-out MEFs (LRP-1 knock-out MEFs): markedly reduced uptake
effect of α2M on cell surface 33mer [3]: enhanced upon addition of exogenous α2M; also recorded: the number of cells displaying gluten peptides on their surface increases
